The assay deals with Sodium channel protein type 5 subunit alpha (Homo sapiens, UniProt Q14524). Description: Inhibition of human Nav1.5 expressed in HEK293 cells assessed as inward peak current by ion-works quattro patch clamp electrophysiology method. Format: cell-based. The method, boiled down:
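Stable HEK293 line expressing human NaV1.5, recorded by population patch clamp on the IonWorks Quattro.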
In general terms: The patch-clamp technique gives a direct electrical read-out from membranes.

Structures are written as SMILES. Positions of bridges follow the written chain, without caps; N, C: chain ends. Residues, ends and D or L forms follow the SMILES beside them.

Sodium channel protein type 5 subunit alpha, sequence (Q14524 whole entry): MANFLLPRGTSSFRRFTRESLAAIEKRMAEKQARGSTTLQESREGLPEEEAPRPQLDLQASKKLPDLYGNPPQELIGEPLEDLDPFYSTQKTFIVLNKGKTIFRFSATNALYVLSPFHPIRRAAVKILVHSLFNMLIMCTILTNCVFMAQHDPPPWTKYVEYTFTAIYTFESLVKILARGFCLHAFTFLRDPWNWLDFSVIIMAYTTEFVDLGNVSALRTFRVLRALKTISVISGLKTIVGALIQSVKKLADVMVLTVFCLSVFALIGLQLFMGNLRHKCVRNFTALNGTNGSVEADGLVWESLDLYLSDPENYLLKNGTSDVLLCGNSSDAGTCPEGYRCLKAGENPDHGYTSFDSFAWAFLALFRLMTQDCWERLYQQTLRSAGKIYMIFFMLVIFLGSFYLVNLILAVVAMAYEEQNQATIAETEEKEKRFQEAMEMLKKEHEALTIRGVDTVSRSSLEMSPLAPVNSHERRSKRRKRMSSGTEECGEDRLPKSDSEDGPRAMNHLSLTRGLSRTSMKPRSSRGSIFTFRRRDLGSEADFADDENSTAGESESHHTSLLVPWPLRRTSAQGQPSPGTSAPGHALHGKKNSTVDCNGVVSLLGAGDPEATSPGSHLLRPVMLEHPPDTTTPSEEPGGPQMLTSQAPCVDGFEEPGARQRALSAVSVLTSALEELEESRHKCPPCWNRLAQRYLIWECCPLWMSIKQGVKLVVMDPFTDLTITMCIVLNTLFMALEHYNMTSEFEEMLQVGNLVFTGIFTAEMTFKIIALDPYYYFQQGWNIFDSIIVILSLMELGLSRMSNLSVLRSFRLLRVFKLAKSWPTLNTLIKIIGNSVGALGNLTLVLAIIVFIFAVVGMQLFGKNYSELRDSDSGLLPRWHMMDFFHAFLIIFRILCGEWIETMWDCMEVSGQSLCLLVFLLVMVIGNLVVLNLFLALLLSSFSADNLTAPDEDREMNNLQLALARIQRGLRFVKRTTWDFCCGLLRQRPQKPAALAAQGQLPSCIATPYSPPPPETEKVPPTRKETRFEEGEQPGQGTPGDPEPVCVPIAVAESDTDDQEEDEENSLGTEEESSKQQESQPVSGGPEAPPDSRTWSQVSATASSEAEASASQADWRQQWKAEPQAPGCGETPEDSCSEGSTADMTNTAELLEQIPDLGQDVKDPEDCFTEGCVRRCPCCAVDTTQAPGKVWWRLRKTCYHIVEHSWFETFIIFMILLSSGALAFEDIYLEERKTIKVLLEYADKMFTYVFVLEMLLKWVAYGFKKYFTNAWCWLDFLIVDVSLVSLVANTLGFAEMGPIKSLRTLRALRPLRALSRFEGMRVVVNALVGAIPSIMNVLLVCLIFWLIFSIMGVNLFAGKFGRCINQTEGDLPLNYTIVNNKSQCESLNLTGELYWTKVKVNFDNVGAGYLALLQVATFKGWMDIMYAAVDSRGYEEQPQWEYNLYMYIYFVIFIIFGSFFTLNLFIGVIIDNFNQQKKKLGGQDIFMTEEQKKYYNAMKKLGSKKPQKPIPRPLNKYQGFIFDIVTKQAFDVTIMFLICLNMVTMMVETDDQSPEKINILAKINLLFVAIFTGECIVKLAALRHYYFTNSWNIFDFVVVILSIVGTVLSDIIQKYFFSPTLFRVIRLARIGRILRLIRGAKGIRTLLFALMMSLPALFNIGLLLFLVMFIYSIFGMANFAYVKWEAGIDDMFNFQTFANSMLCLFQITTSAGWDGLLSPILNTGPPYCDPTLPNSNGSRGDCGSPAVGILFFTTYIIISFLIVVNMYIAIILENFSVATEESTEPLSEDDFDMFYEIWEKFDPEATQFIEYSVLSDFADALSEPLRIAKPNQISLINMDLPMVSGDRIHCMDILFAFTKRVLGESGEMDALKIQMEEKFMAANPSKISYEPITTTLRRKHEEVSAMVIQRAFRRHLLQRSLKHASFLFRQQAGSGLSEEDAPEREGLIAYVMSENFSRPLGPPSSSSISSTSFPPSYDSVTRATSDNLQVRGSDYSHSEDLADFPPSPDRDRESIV

One may read the IC50 as the midpoint of a concentration-inhibition curve. Turning to `CC[C@H](C)[C@@H]1NC(=O)[C@@H]2CSSC[C@@H]3NC(=O)[C@H](CCC(=O)O)NC(=O)[C@H](CC(C)C)NC(=O)[C@H](CC(N)=O)NC(=O)[C@@H]4CCCN4C(=O)[C@H](CCCNC(=N)N)NC(=O)[C@H](CSSC[C@H](NC(=O)[C@@H](N)CC(=O)O)C(=O)N[C@@H](CC(C)C)C(=O)NCC(=O)N[C@@H](Cc4ccccc4)C(=O)N[C@@H](CCSC)C(=O)N[C@@H](CCCNC(=N)N)C(=O)N[C@@H](CCCCN)C(=O)N2)NC(=O)[C@H](CSSC[C@@H](C(=O)N[C@@H](CCCCN)C(=O)N[C@@H](Cc2ccc(O)cc2)C(=O)N[C@H](C(=O)N[C@@H](Cc2ccccc2)C(N)=O)C(C)C)NC(=O)[C@H](Cc2c[nH]c4ccccc24)NC(=O)[C@H](CCCCN)NC(=O)[C@H](Cc2cnc[nH]2)NC(=O)[C@H]([C@@H](C)O)NC(=O)[C@H](CCCNC(=N)N)NC(=O)[C@H](CO)NC3=O)NC(=O)[C@H](CCCCN)NC(=O)[C@H](CC(=O)O)NC(=O)[C@H](CC(N)=O)NC(=O)[C@H](CC(=O)O)NC(=O)[C@@H]2CCCN2C1=O` (H-DCLGFMRKCIPDNDKCCRPNLECSRTHKWCKYVF-NH2; disulfide 2-17, 9-23, 16-30), the IC50 was greater than 5 µM.

As for `CC[C@H](C)[C@@H]1NC(=O)[C@@H]2CSSC[C@@H]3NC(=O)[C@H](C(C)C)NC(=O)[C@H](CC(C)C)NC(=O)[C@H](CC(N)=O)NC(=O)[C@@H]4CCCN4C(=O)[C@H](CCCNC(=N)N)NC(=O)[C@H](CSSC[C@H](NC(=O)[C@@H](N)CC(=O)O)C(=O)N[C@@H](CC(C)C)C(=O)NCC(=O)N[C@@H](Cc4ccccc4)C(=O)N[C@@H](CCSC)C(=O)N[C@@H](CCCNC(=N)N)C(=O)N[C@@H](CCCCN)C(=O)N2)NC(=O)[C@H](CSSC[C@@H](C(=O)N[C@@H](CCCCN)C(=O)N[C@@H](Cc2ccc(O)cc2)C(N)=O)NC(=O)[C@H](Cc2c[nH]c4ccccc24)NC(=O)[C@H](CCCCN)NC(=O)[C@H](Cc2cnc[nH]2)NC(=O)[C@H]([C@@H](C)O)NC(=O)[C@H](CCCNC(=N)N)NC(=O)[C@H](CO)NC3=O)NC(=O)[C@H](CCCCN)NC(=O)[C@H](CC(=O)O)NC(=O)[C@H](CC(N)=O)NC(=O)[C@H](CC(=O)O)NC(=O)[C@@H]2CCCN2C1=O` (H-DCLGFMRKCIPDNDKCCRPNLVCSRTHKWCKY-NH2; disulfide 2-17, 9-23, 16-30), the IC50 was greater than 5 µM.

On to `CC[C@H](C)[C@@H]1NC(=O)[C@@H]2CSSC[C@@H]3NC(=O)[C@H](C(C)C)NC(=O)[C@H](CC(C)C)NC(=O)[C@H](CC(N)=O)NC(=O)[C@H](CCCNC(=N)N)NC(=O)[C@H](CCCNC(=N)N)NC(=O)[C@H](CSSC[C@H](NC(=O)[C@@H](N)CC(=O)O)C(=O)N[C@@H](CC(C)C)C(=O)NCC(=O)N[C@@H](Cc4ccccc4)C(=O)N[C@@H](CCSC)C(=O)N[C@@H](CCCNC(=N)N)C(=O)N[C@@H](CCCCN)C(=O)N2)NC(=O)[C@H](CSSC[C@@H](C(=O)N[C@@H](CCCCN)C(=O)N[C@@H](Cc2ccc(O)cc2)C(=O)N[C@H](C(=O)N[C@@H](Cc2ccccc2)C(N)=O)C(C)C)NC(=O)[C@H](Cc2c[nH]c4ccccc24)NC(=O)[C@H](CCCCN)NC(=O)[C@H](Cc2cnc[nH]2)NC(=O)[C@H]([C@@H](C)O)NC(=O)[C@H](CCCNC(=N)N)NC(=O)[C@H](CO)NC3=O)NC(=O)[C@H](CCCCN)NC(=O)[C@H](CC(=O)O)NC(=O)[C@H](CC(N)=O)NC(=O)[C@H](CC(=O)O)NC(=O)[C@@H]2CCCN2C1=O` (H-DCLGFMRKCIPDNDKCCRRNLVCSRTHKWCKYVF-NH2; disulfide 2-17, 9-23, 16-30), for which the IC50 is greater than 5 µM.

`CSCC[C@@H]1NC(=O)[C@H](Cc2ccccc2)NC(=O)CNC(=O)[C@H](CC(C)C)NC(=O)[C@@H](NC(=O)[C@@H](N)CC(=O)O)CSSC[C@@H]2NC(=O)[C@@H]3CSSC[C@@H](C(=O)N[C@@H](CCCCN)C(=O)N[C@@H](Cc4ccc(O)cc4)C(=O)N[C@H](C(=O)N[C@@H](Cc4ccccc4)C(N)=O)C(C)C)NC(=O)[C@H](Cc4c[nH]c5ccccc45)NC(=O)[C@H](CCCCN)NC(=O)[C@H](Cc4cnc[nH]4)NC(=O)[C@H]([C@@H](C)O)NC(=O)[C@H](CCCNC(=N)N)NC(=O)[C@H](CO)NC(=O)[C@H](CSSC[C@H](NC(=O)[C@H](CCCCN)NC(=O)[C@H](CCCNC(=N)N)NC1=O)C(=O)N[C@@H](Cc1ccc(C(=O)O)cc1)C(=O)N1CCC[C@H]1C(=O)N[C@@H](CC(=O)O)C(=O)N[C@@H](CC(N)=O)C(=O)N[C@@H](CC(=O)O)C(=O)N[C@@H](CCCCN)C(=O)N3)NC(=O)[C@H](C(C)C)NC(=O)[C@H](CC(C)C)NC(=O)[C@H](CC(N)=O)NC(=O)[C@@H]1CCCN1C(=O)[C@H](CCCNC(=N)N)NC2=O`: the IC50 was greater than 4.8 µM.

Consider `CC[C@H](C)[C@@H]1NC(=O)[C@@H]2CSSC[C@@H]3NC(=O)[C@H](C(C)C)NC(=O)[C@H](CC(C)C)NC(=O)[C@H](CC(N)=O)NC(=O)[C@@H]4CCCN4C(=O)[C@H](CCCNC(=N)N)NC(=O)[C@H](CSSC[C@H](NC(=O)[C@@H](N)CC(=O)O)C(=O)N[C@@H](CC(C)C)C(=O)NCC(=O)N[C@@H](Cc4ccccc4)C(=O)N[C@@H](CCSC)C(=O)N[C@@H](CCCNC(=N)N)C(=O)N[C@@H](CCCCN)C(=O)N2)NC(=O)[C@H](CSSC[C@@H](C(=O)N[C@@H](CCCCN)C(=O)N[C@@H](Cc2ccc(O)cc2)C(=O)N[C@H](C(=O)N[C@@H](Cc2ccccc2)C(=O)N[C@@H](CCCCN)C(N)=O)C(C)C)NC(=O)[C@H](Cc2c[nH]c4ccccc24)NC(=O)[C@H](CCCCN)NC(=O)[C@H](Cc2cnc[nH]2)NC(=O)[C@H]([C@@H](C)O)NC(=O)[C@H](CCCNC(=N)N)NC(=O)[C@H](CO)NC3=O)NC(=O)[C@H](CCCCN)NC(=O)[C@H](CC(=O)O)NC(=O)[C@H](CC(N)=O)NC(=O)[C@H](CC(=O)O)NC(=O)[C@@H]2CCCN2C1=O`, for which the IC50 was greater than 5 µM.

As to `CC[C@H](C)[C@@H]1NC(=O)[C@@H]2CSSC[C@@H]3NC(=O)[C@H](C(C)C)NC(=O)[C@H](CC(C)C)NC(=O)[C@H](CC(N)=O)NC(=O)[C@@H]4CCCN4C(=O)[C@H](CCCNC(=N)N)NC(=O)[C@H](CSSC[C@H](NC(=O)[C@@H](N)CC(=O)O)C(=O)N[C@@H](CC(C)C)C(=O)NCC(=O)N[C@@H](Cc4ccccc4)C(=O)N[C@@H](CCSC)C(=O)N[C@@H](CCCNC(=N)N)C(=O)N[C@@H](CCCCN)C(=O)N2)NC(=O)[C@H](CSSC[C@@H](C(=O)N[C@@H](CCCCN)C(=O)N[C@@H](Cc2ccc(O)cc2)C(=O)N[C@H](C(=O)N[C@@H](Cc2ccccc2)C(N)=O)C(C)C)NC(=O)[C@H](Cc2c[nH]c4ccccc24)NC(=O)[C@H](CCCCN)NC(=O)[C@H](Cc2cnc[nH]2)NC(=O)[C@H]([C@@H](C)O)NC(=O)[C@H](CCCNC(=N)N)NC(=O)[C@H](CO)NC3=O)NC(=O)[C@H](CCCCN)NC(=O)[C@H](CC(=O)O)NC(=O)[C@H](CCCCN)NC(=O)[C@H](CC(=O)O)NC(=O)[C@@H]2CCCN2C1=O` (H-DCLGFMRKCIPDKDKCCRPNLVCSRTHKWCKYVF-NH2; disulfide 2-17, 9-23, 16-30), the IC50 is greater than 5 µM.

For the molecule `CC[C@H](C)[C@@H]1NC(=O)[C@@H]2CSSC[C@@H]3NC(=O)[C@H](C(C)C)NC(=O)[C@H](CC(C)C)NC(=O)[C@H](CC(N)=O)NC(=O)[C@@H]4CCCN4C(=O)[C@H](CCCNC(=N)N)NC(=O)[C@H](CSSC[C@H](NC(=O)[C@@H](N)CC(=O)O)C(=O)N[C@@H](CC(C)C)C(=O)NCC(=O)N[C@@H](CCCNC(=N)N)C(=O)N[C@@H](CCSC)C(=O)N[C@@H](CCCNC(=N)N)C(=O)N[C@@H](CCCCN)C(=O)N2)NC(=O)[C@H](CSSC[C@@H](C(=O)N[C@@H](CCCCN)C(=O)N[C@@H](Cc2ccc(O)cc2)C(=O)N[C@H](C(=O)N[C@@H](Cc2ccccc2)C(N)=O)C(C)C)NC(=O)[C@H](Cc2c[nH]c4ccccc24)NC(=O)[C@H](CCCCN)NC(=O)[C@H](Cc2cnc[nH]2)NC(=O)[C@H]([C@@H](C)O)NC(=O)[C@H](CCCNC(=N)N)NC(=O)[C@H](CO)NC3=O)NC(=O)[C@H](CCCCN)NC(=O)[C@H](CC(=O)O)NC(=O)[C@H](CC(N)=O)NC(=O)[C@H](CC(=O)O)NC(=O)[C@@H]2CCCN2C1=O` (H-DCLGRMRKCIPDNDKCCRPNLVCSRTHKWCKYVF-NH2; disulfide 2-17, 9-23, 16-30), the IC50 was greater than 5 µM.

Turning to `CC[C@H](C)[C@@H]1NC(=O)[C@@H]2CSSC[C@@H]3NC(=O)[C@H](C(C)C)NC(=O)[C@H](CC(C)C)NC(=O)[C@H](CC(N)=O)NC(=O)[C@@H]4CCCN4C(=O)[C@H](CCCNC(=N)N)NC(=O)[C@H](CSSC[C@H](NC(=O)[C@@H](N)CC(=O)O)C(=O)N[C@@H](CC(C)C)C(=O)NCC(=O)N[C@@H](Cc4ccccc4)C(=O)N[C@@H](CCSC)C(=O)N[C@@H](CCCNC(=N)N)C(=O)N[C@@H](CCCCN)C(=O)N2)NC(=O)[C@H](CSSC[C@@H](C(=O)N[C@@H](CCCCN)C(=O)N[C@@H](Cc2ccc(O)cc2)C(=O)N[C@@H](Cc2c[nH]c4ccccc24)C(=O)N[C@@H](Cc2ccccc2)C(N)=O)NC(=O)[C@H](Cc2c[nH]c4ccccc24)NC(=O)[C@H](CCCCN)NC(=O)[C@H](Cc2c[nH]cn2)NC(=O)[C@H]([C@@H](C)O)NC(=O)[C@H](CCCNC(=N)N)NC(=O)[C@H](CO)NC3=O)NC(=O)[C@H](CCCCN)NC(=O)[C@H](CC(=O)O)NC(=O)[C@H](CC(N)=O)NC(=O)[C@H](CC(=O)O)NC(=O)[C@@H]2CCCN2C1=O` (H-DCLGFMRKCIPDNDKCCRPNLVCSRTHKWCKYWF-NH2; disulfide 2-17, 9-23, 16-30), the concentration for half-maximal inhibition (IC50) is greater than 5 µM.

As for `CC[C@H](C)[C@@H]1NC(=O)[C@@H]2CSSC[C@@H]3NC(=O)[C@H](C(C)C)NC(=O)[C@H](CC(C)C)NC(=O)[C@H](CC(N)=O)NC(=O)[C@@H]4CCCN4C(=O)[C@H](CCCNC(=N)N)NC(=O)[C@H](CSSC[C@H](NC(=O)[C@H](CC(=O)O)NC(=O)[C@@H](N)CCCNC(=N)N)C(=O)N[C@@H](CC(C)C)C(=O)NCC(=O)N[C@@H](Cc4ccccc4)C(=O)N[C@@H](CCSC)C(=O)N[C@@H](CCCNC(=N)N)C(=O)N[C@@H](CCCCN)C(=O)N2)NC(=O)[C@H](CSSC[C@@H](C(=O)N[C@@H](CCCCN)C(=O)N[C@@H](Cc2ccc(O)cc2)C(=O)N[C@H](C(=O)N[C@@H](Cc2ccccc2)C(N)=O)C(C)C)NC(=O)[C@H](Cc2c[nH]c4ccccc24)NC(=O)[C@H](CCCCN)NC(=O)[C@H](Cc2cnc[nH]2)NC(=O)[C@H]([C@@H](C)O)NC(=O)[C@H](CCCNC(=N)N)NC(=O)[C@H](CO)NC3=O)NC(=O)[C@H](CCCCN)NC(=O)[C@H](CC(=O)O)NC(=O)[C@H](CC(N)=O)NC(=O)[C@H](CC(=O)O)NC(=O)[C@@H]2CCCN2C1=O`, the half-inhibitory concentration (IC50) is greater than 5 µM.

Values taken from ChEMBL document CHEMBL3797186, “Single Residue Substitutions That Confer Voltage-Gated Sodium Ion Channel Subtype Selectivity in the NaV1.7 Inhibitory Peptide GpTx-1” (J Med Chem, 2016).
